Measurements taken from ChEMBL document CHEMBL4130485, “Inhibitors of Yellow Fever Virus replication based on 1,3,5-triphenyl-4,5-dihydropyrazole scaffold: Design, synthesis and antiviral evaluation” (Eur J Med Chem, 2017).

Experiments:
Yellow fever virus [1] = assay: Potency index, ratio of azauridine EC50 to compound EC50 for Yellow fever virus 17D vaccine (Stamaril Pasteur J07B01); format: functional
[2] = system: Human immunodeficiency virus 1; assay: Antiviral activity against HIV1 3B infected in human MT4 cells assessed as protection against virus-induced cytopathic effect after 4 days by MTT assay; format: functional, organism-based; conditions: Human immunodeficiency virus 1, 3B, MT4, 96 h
How it was run: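 MT-4 cells (1×10^4/well) in RPMI with serial compound dilutions, infected with 100 CCID50 HIV-1 (m.o.i. 0.01). Viability read by MTT after 4 days at 37 °C. EC50 for 50% protection from cytopathicity obtained by linear regression versus untreated controls; mean of three determinations.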

Human orthopneumovirus = assay: Antiviral activity against Human respiratory syncytial virus A2 ATCC VR 1540 infected in African green monkey Vero 76 cells assessed as protection against virus-induced cytopathic effect after 5 days by crystal violet staining-based plaque reduction assay; format: functional, organism-based; conditions: ATCC VR 1540, Vero 76, 120 h
[3] = system: Mammalian orthoreovirus 1; assay: Antiviral activity against Reovirus 1 infected in golden hamster BHK21 cells assessed as protection against virus-induced cytopathic effect after 3 to 4 days by MTT assay; format: functional, organism-based; conditions: Mammalian orthoreovirus 1, BHK-21
How it was run: (§1)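 BHK-21 cells (MDBK for BVDV) seeded at 5×10^4 (BHK) or 3×10^4 (MDBK) cells/well and grown overnight to confluence. Infected at m.o.i. 0.01 in maintenance MEM-Earle with 0.5% inactivated FBS. Serial compound dilutions added 2 h later (final 100, 20, 4, 0.8 µM; DMSO ≤0.1%). Viability read by MTT after 3–4 days at 37 °C. EC50 obtained by linear regression against untreated controls; mean of three determinations.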

[4] = Cytotoxicity against bovine MDBK cells assessed as decrease in cell viability after 72 hrs by MTT assay; format: cell-based, Bos taurus; conditions: cattle
How it was run: (§2)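 Uninfected MDBK (6×10^5 cells/mL, 10% horse serum) or BHK (1×10^6 cells/mL, 10% FBS) cells in MEM-Earle with serial compound dilutions at 37 °C, 5% CO2, run in parallel with the antiviral assays. Viability read by MTT after 72 h. CC50 by linear regression; mean of three determinations.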

[5] = system: Bovine viral diarrhea virus 1; assay: Antiviral activity against Bovine viral diarrhea virus NADL ATCC VR 534 infected in bovine MDBK cells assessed as protection against virus-induced cytopathic effect after 3 to 4 days by MTT assay; format: functional, organism-based, Bovine viral diarrhea virus 1-NADL; conditions: Bovine viral diarrhea virus isolates and strains, ATCC VR 534, MDBK; how it was run: as §1
Vaccinia virus = assay: Antiviral activity against Vaccinia virus Lister ATCC VR 1549 infected in African green monkey Vero 76 cells assessed as protection against virus-induced cytopathic effect after 3 days by crystal violet staining-based plaque reduction assay; format: functional, organism-based; conditions: Orthopoxvirus vaccinia, ATCC VR 1549, Vero 76, 72 h
[6] = Cytotoxicity against African green monkey Vero 76 cells assessed as decrease in cell viability after 48 to 96 hrs by MTT assay; format: cell-based; conditions: chlorocebus sabaeus
How it was run: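 Vero 76 cells seeded at 5×10^5 cells/mL in D-MEM with 10% FBS and incubated with serial compound dilutions at 37 °C, 5% CO2. Viability read by MTT after 48–96 h. CC50 by linear regression versus untreated controls.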

[7] = Cytotoxicity against golden hamster BHK21 cells assessed as decrease in cell viability after 72 hrs by MTT assay; format: cell-based, Mesocricetus auratus, BHK-21; how it was run: as §2
Enterovirus C = assay: Antiviral activity against Enterovirus C Sabin […] infected in African green monkey Vero 76 cells assessed as protection against virus-induced cytopathic effect after 2 days by crystal violet staining-based plaque reduction assay; format: functional, organism-based; conditions: Vero 76, 48 h
Yellow fever virus [8] = assay: Antiviral activity against Yellow fever virus 17D vaccine (Stamaril Pasteur J07B01) infected in golden hamster BHK21 cells assessed as protection against virus-induced cytopathic effect after 3 to 4 days by MTT assay; format: functional, organism-based; conditions: BHK-21; how it was run: as §1
Human alphaherpesvirus 1 = assay: Antiviral activity against Human herpesvirus 1 KOS ATCC VR 1493 infected in African green monkey Vero 76 cells assessed as protection against virus-induced cytopathic effect after 3 days by crystal violet staining-based plaque reduction assay; format: functional, organism-based; conditions: Human alphaherpesvirus 1, KOS, Vero 76, 72 h
[9] = Cytotoxicity against human MT4 cells assessed as decrease in cell viability after 96 hrs by MTT assay; format: cell-based
How it was run: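 Exponentially growing MT-4 cells seeded at 1×10^5 cells/mL in RPMI-1640 with 10% FBS and incubated with serial compound dilutions at 37 °C, 5% CO2. Viability read by MTT after 96 h. CC50 by linear regression versus untreated controls.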

[10] = system: Vesicular stomatitis Indiana virus; assay: Antiviral activity against Vesicular stomatitis virus Indiana ATCC VR 158 infected in African green monkey Vero 76 cells assessed as protection against virus-induced cytopathic effect after 2 days by crystal violet staining-based plaque reduction assay; format: functional, organism-based; conditions: ATCC VR 158, Vero 76, 48 h
[11] = Antiviral activity against Human enterovirus B Faulkner ATCC VR 185 infected in African green monkey Vero 76 cells assessed as protection against virus-induced cytopathic effect after 3 days by crystal violet staining-based plaque reduction assay; format: functional, cell-based; conditions: Faulkner ATCC VR 185, Vero 76, 72 h
West Nile virus = assay: Antiviral activity against West Nile virus clinical isolate infected in golden hamster BHK21 cells assessed as protection against virus-induced cytopathic effect after 3 to 4 days by MTT assay; format: functional, organism-based; conditions: BHK-21; how it was run: as §1
dengue virus type 2 = assay: Antiviral activity against Dengue virus type 2 clinical isolate infected in golden hamster BHK21 cells assessed as protection against virus-induced cytopathic effect after 3 to 4 days by MTT assay; format: functional, organism-based; conditions: BHK-21; how it was run: as §1
[12] = Selectivity index, ratio of CC50 for golden hamster BHK21 cells to EC50 for Yellow fever virus 17D; format: toxicity; conditions: read-out: Ratio CC50/EC50
How it was run: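 Selectivity index calculated as BHK-21 CC50 divided by YFV EC50, both from MTT assays.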

SMILES	Ratio EC50 (Yellow fever virus [1])	EC50 [2] [µM]	EC50 (Human orthopneumovirus) [µM]	EC50 [3] [µM]	CC50 at 72 h [4] [µM]	EC50 [5] [µM]	EC50 (Vaccinia virus) [µM]	CC50 [6] [µM]	CC50 at 72 h [7] [µM]	EC50 (Enterovirus C) [µM]	EC50 (Yellow fever virus [8]) [µM]	EC50 (Human alphaherpesvirus 1) [µM]	CC50 at 96 h [9] [µM]	EC50 [10] [µM]	EC50 [11] [µM]	EC50 (West Nile virus) [µM]	EC50 (dengue virus type 2) [µM]	selectivity ratio [12]
NS(=O)(=O)c1ccc(N2N=C(c3ccccc3)CC2c2cccc(F)c2)cc1 (configuration not stated)	10	13	> 24	> 15	20	> 20	> 24	24	15	> 24	≥ 15	> 24	44	> 24	> 24	–	–	–
C[C@@]1(O)[C@H](O)[C@@H](CO)O[C@H]1n1cnc2c(=O)[nH]c(N)nc21 [2'-B-METHYL-GUANOSINE]	–	–	–	–	–	–	–	–	–	–	–	–	–	–	–	0.8	1.7	–
NS(=O)(=O)c1ccc(N2N=C(c3ccccc3)CC2c2cccc(Cl)c2)cc1 (configuration not stated)	10	10	> 21	> 8	2	> 2	> 21	21	8 to 9	> 21	2.5	> 21	41	> 21	> 21	> 9	> 9	3.6
NS(=O)(=O)c1ccc(N2N=C(c3ccccc3)CC2c2ccc(F)cc2)cc1 (configuration not stated)	10	> 45	> 23	> 12	18	> 18	> 23	23	12 to 13	> 23	2.6	> 23	45	> 23	> 23	> 13	> 13	5
Cc1cccc(C2CC(c3ccccc3)=NN2c2ccc(S(N)(=O)=O)cc2)c1 (configuration not stated)	10	> 37	> 25	> 25	23	> 23	> 25	25	25	> 25	> 25	> 25	37	> 25	> 25	–	–	–
NS(=O)(=O)c1ccc(N2N=C(c3ccccc3)CC2c2ccccc2Cl)cc1 (configuration not stated)	10	> 44	> 26	> 13	9	> 9	> 26	26	13 to 14	> 26	2.4	> 26	44	> 26	> 26	> 14	> 14	5.8
Cc1ccccc1C1CC(c2ccccc2)=NN1c1ccc(S(N)(=O)=O)cc1 (configuration not stated)	10	> 43	> 24	> 14	18	> 18	> 24	24	14	> 24	2.2	> 24	43	> 24	> 24	> 14	> 14	6.4
COc1c(C)c2c(c(O)c1C/C=C(\C)CCC(=O)O)C(=O)OC2 [MYCOPHENOLIC ACID]	–	–	–	–	–	–	–	9	–	–	–	–	–	–	–	–	–	–
Nc1nc2c(ncn2COCCO)c(=O)[nH]1 [ACYCLOVIR]	–	–	–	–	–	–	–	> 100	–	–	–	1.8	–	–	–	–	–	–
NS(=O)(=O)c1ccc(N2N=C(c3ccccc3)CC2c2ccccc2F)cc1 (configuration not stated)	10	> 42	> 28	> 21	19	> 19	> 28	28	21	> 28	> 21	> 28	42	> 28	> 28	–	–	–
NS(=O)(=O)c1ccc(N2N=C(c3ccccc3)CC2c2ccc(Cl)cc2)cc1 (configuration not stated)	10	> 36	> 21	> 32	11	> 11	> 21	21	32	> 21	> 32	> 21	36	> 21	> 21	–	–	–
NS(=O)(=O)c1ccc(N2N=C(c3ccccc3)CC2c2ccccc2)cc1 (configuration not stated)	10	> 42	> 22	> 15	16	> 16	> 22	22	15	> 22	> 15	> 22	42	> 22	> 22	–	–	–
